Rin1 Abl inh = inhibitors of Rin1-Abl protein binding, primary screen, biochemical, TR-FRET; inhibition, % at 7.35 µM; AID 588664, 2011; Tyrosine-protein kinase ABL1 (Homo sapiens) + Ras and Rab interactor 1 (Homo sapiens), …; 0.4% of 360,000 active; in the data active = inhibition above about 5%, passing the limit was not always enough
GRK2 aptamer HTS = compounds blocking aptamer binding on GRK2 – biochemical, human GRK2, bead flow cytometry, HTS, primary screen; FAM-aptamer displacement from GRK2; inhibition of aptamer binding, % at 10 µM; 0.59% of 330,000 active;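 active = inhibition of aptamer binding above 40%, roughly 3 SD of noise, on plates passing a quality check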;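 also: median bead fluorescence of bound FAM aptamer so fluorescent compounds give negative values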
T cell modulator = modulators of CD8 T cell-vesicle binding, primary screen, mouse 2C CD8+ T cells, flow cytometry | 2C CD8+ T cell-vesicle binding; hits give low values | 0.068% of 330,000 active | AID 2052, 2009 | response (vesicle binding), % at 7 µM;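 active = response, share of CD8 T cells binding vesicles, and their 90th percentile fluorescence all below set limits, cut at about 80% in these data, passing the limit was not always enough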;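 also: values below 100% mean blocked vesicle binding to the CD8+ T cells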
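Assay system: 2C TCR transgenic mouse naive CD8+ T cells, MACS-purified | Read-out: CD8+ gate FL2 mean fluorescence as % of same-row positive control | Signal: High-throughput flow cytometry with anti-B7-1 and anti-CD8 staining | Timing: Binding step 1.5 h, 37 °C, antibody labelling 20 min, ice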
Rce1 inhib = yeast Rce1p protease inhibitors, primary screen, biochemical, fluorescence, cell-free homogeneous | CAAX prenyl protease 2 (Saccharomyces cerevisiae (strain ATCC 204508 / S288c)), Q03530 | yeast membranes, quenched prenylated peptide cleavage fluorescence | calls only | 0.27% of 290,000 active | AID 2563, 2010;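 active = fall in fluorescence gain of 50% or more versus controls, with final raw signal at or below 3038400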
SKN-1 block = suppressors of acrylamide-induced Pgst-4::GFP reporter in worms, primary screen, SKN-1 inhibitor project, whole organism, uHTS, GFP/RFP fluorescence ratio, strain VP596 | C. elegans VP596 Pgst-4::GFP/RFP ratio, 24 h | inhibition, % at 21.8 µM | 0.49% of 360,000 active;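 active = interference check ratio from 0.5 to 1.5 plus GFP to RFP signal ratio inhibition reaching or exceeding a fixed threshold, cut at about 30% in these data, passing the limit was not always enough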
Myeloid diff 2 = induction of myeloid progenitor differentiation, primary screen, cell-based, flow cytometry, MLPCN library. ER-HoxA9 myeloid progenitors, lysozyme-GFP differentiation. calls only at 10 µM. 1% of 360,000 active. AID 624256, 2012;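 active = normalized GFP-positive differentiation at or above the plate's own cutoff, the solvent-only control mean plus 3 SD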;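 also: cells exposed to compound for four days before flow analysis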
Each line names hits and unclear results; the compound was inactive in the other large screens; ! = repeats disagree. An excerpt weighted towards active compounds, which were near 2.6% of everything screened.

CCOC(=O)C1=C(C)N=c2s/c(=C\c3cccn3C)c(=O)n2C1c1cccc(OC)c1OC (centres undefined)	Myeloid diff 2 active
N/C(=N\OC(=O)c1cc(Br)ccc1Cl)c1ccccn1	SKN-1 block 47
O=C(O)Cn1cc(/C=N/Nc2ccc([N+](=O)[O-])cn2)c2ccccc21	none
O=C(Nc1ccccc1)/C(=C\c1ccccc1)NC(=O)c1ccco1	none
CCc1cccc2cc3c(N)c(C(=O)Nc4ccc(S(=O)(=O)N5CCCC5)cc4)sc3nc12	Myeloid diff 2 active
CCN1C[C@@H]2[C@@H]3C(=O)N(Cc4ccccc4)C(=O)[C@@H]3[C@](Cc3ccccc3)(C1=O)N2C(=O)c1ccc(C(F)(F)F)cc1	Myeloid diff 2 active (no result: GRK2 aptamer HTS, T cell modulator, Rce1 inhib)
O=C(NCCc1ccccc1Cl)c1ccc2nc3ccccc3c(=O)n2c1	none
Cc1cc(Oc2ccc(=O)n(C)n2)nc(=S)[nH]1	none (no result: Rin1 Abl inh, SKN-1 block, Myeloid diff 2)
N#CC1=C(N)Oc2cc(N)ccc2C1c1cc(Br)cs1 (centres undefined)	Myeloid diff 2 active
COc1cccc(-c2c(-c3cc(OC)cc(OC)c3)n(C)c3ccc(-c4cnc(N5CCOCC5)nc4)cc23)c1	Myeloid diff 2 active (no result: Rce1 inhib)
CCC(NC(=O)CC[C@H]1O[C@@H](n2cc(C)c(=O)[nH]c2=O)C[C@@H]1O)c1ccccc1 (some centres undefined)	none (no result: T cell modulator, Rce1 inhib)
CC(=O)N1/C(=C/c2ccc(N(C)C)cc2)C(=O)c2ccccc21	SKN-1 block 35 (no result: GRK2 aptamer HTS, T cell modulator, Myeloid diff 2)
Cc1c(C(=O)N(C)c2ccc(Cl)cc2)cnn1-c1ccccc1	SKN-1 block 38.0
COc1ccc(C(=O)N/N=C(/C)c2cccc(NC(=O)c3ccncc3)c2)cc1OC	none
O=C(Nc1nc2ccccc2s1)c1ccccc1	SKN-1 block 65
N#CC(/C(=N/S(=O)(=O)c1cccs1)c1ccccc1)c1nc2ccccc2[nH]1 (centres undefined)	Rce1 inhib active
CCN1CC=C2C(C#N)=C(N)C(C#N)(C#N)C(c3cc(Cl)ccc3Cl)C2C1 (centres undefined)	Myeloid diff 2 active
CC(C)[C@H](NC(=O)N1CC(=O)Nc2ccccc21)C(=O)N[C@@H](C(=O)O)c1ccccc1	none
O=C(Nc1ccccc1)OC1CC2CC1C1CCCC21 (centres undefined)	none
FC(F)(F)c1cnc(N2CCC(=NOCc3ccc(Cl)cc3)CC2)c(Cl)c1	none
COc1ccc(CN2CCCCC2C(=O)Nc2ccc(OC)c(OCC(C)C)c2)cc1OC (centres undefined)	Rce1 inhib active
Cc1ccc(C2=CC(c3ccc(C)cc3)n3ncnc3N2)cc1 (centres undefined)	none
CC(Oc1ccc2c3c(c(=O)oc2c1)CCCC3)C(=O)NC1CC(C)(C)NC(C)(C)C1 (centres undefined)	Rce1 inhib active
Cc1ccc(C(=O)Nc2nn(C)c3cccc(F)c23)cc1	none
Cc1ccc(S(=O)(=O)Nc2cc(C(C)C)c(O)cc2C)cc1	Myeloid diff 2 active
CC(O)CC(=O)O (centres undefined)	SKN-1 block 41 (no result: Rce1 inhib)
Cc1noc(/C=C/N(C)C)c1S(=O)(=O)N1CCCC(C(=O)Nc2ccccc2F)C1 (centres undefined)	Myeloid diff 2 active
CN(c1ccccc1)S(=O)(=O)c1ccc(NC(=O)CC(=O)c2ccccc2)cc1	Myeloid diff 2 active (no result: GRK2 aptamer HTS, T cell modulator, Rce1 inhib)
O=c1c2ccccc2oc2cc(Br)ccc12	none (no result: GRK2 aptamer HTS, T cell modulator, Rce1 inhib)
CC1(C)C(=Cc2ccccc2)C(=O)c2ccccc21	SKN-1 block 41 (no result: GRK2 aptamer HTS, T cell modulator, Rce1 inhib)
CC1CCN(C(=O)COC(=O)/C=C/c2ccco2)CC1	GRK2 aptamer HTS 51 (no result: Rce1 inhib)
COc1ccc(N2CCN(CC(=O)Nc3ccccc3C(=O)NC(C)c3ccccc3)CC2)cc1 (centres undefined)	Myeloid diff 2 active (no result: GRK2 aptamer HTS, T cell modulator, Rce1 inhib)
CCOC(=O)C1CCN(C(=O)CN2C(=O)c3ccccc3S2(=O)=O)CC1	T cell modulator 0.0
N#C/C(=C\c1ccc([N+](=O)[O-])o1)c1nc2ccccc2[nH]1	none (no result: Rin1 Abl inh, Rce1 inhib, SKN-1 block, Myeloid diff 2)
CCCCn1c(NC(=O)c2ccccc2Cl)c(C#N)c2nc3ccccc3nc21	Myeloid diff 2 active
CC(C)c1ccc(N(CC(=O)Nc2ccc(S(=O)(=O)N3CCOCC3)cc2)S(C)(=O)=O)cc1	SKN-1 block 40 (no result: Rce1 inhib)
Clc1ccc(-c2cn3cccnc3n2)cc1	none
CC(=O)c1ccccc1NC(=O)COC(=O)CSCC(=O)Nc1cc(C)on1	none
CNc1nc(SC)nc(N(C)C#N)n1	none
CCN(CC)c1nc2ccccc2nc1C(C#N)C(=O)NCCCOC (centres undefined)	Myeloid diff 2 active
COc1cc2c(cc1OC)CN(S(=O)(=O)c1cccc(F)c1)CC2	none
COc1ccccc1C1CC(c2ccccc2)=NN1S(=O)(=O)c1ccccc1 (centres undefined)	none
CC(OC(=O)C1CC1)C(=O)Nc1ccc([N+](=O)[O-])cc1Cl (centres undefined)	Myeloid diff 2 active
NCc1ccccc1	none (no result: Rce1 inhib)
COc1ccc(C(CNS(=O)(=O)c2ccc(F)cc2)N2CCN(C)CC2)cc1 (centres undefined)	none
CC1CCCCN1c1nc(-c2ccncc2)nc2ccccc12 (centres undefined)	Myeloid diff 2 active
CC1(C)CC(=O)C/C(=N\NC(=O)Cc2ccccc2)C1	none
O=C(O)c1cc(-c2ccc(/C=c3\sc4nc5ccc(Br)cc5n4c3=O)o2)ccc1Cl	none (no result: Rin1 Abl inh, SKN-1 block, Myeloid diff 2)
O=C(Nc1ccc2nc(-c3ccco3)c(-c3ccco3)nc2c1)N1CCCCCC1	GRK2 aptamer HTS 52 (no result: Rin1 Abl inh, T cell modulator, SKN-1 block, Myeloid diff 2)
Cn1nc(C(=O)N2CCN(S(=O)(=O)c3ccccc3)CC2)c2ccccc2c1=O	SKN-1 block 38
C#CCNC(=O)C[C@@H]1C[C@@]2(C(=O)OC)CCCCC=C2N(Cc2ccc(Cl)cc2Cl)C1=O	none (no result: Rin1 Abl inh, GRK2 aptamer HTS, T cell modulator, Rce1 inhib)
CN(C)c1cccc(C(=O)NCc2ccc3c(c2)OCO3)c1	none
COc1cc2oc3ccccc3c(=O)c2cc1OC	GRK2 aptamer HTS 86.0
COc1cc2c(cc1OC)C1=CC(=O)C(=O)N1C(C)(C)C2	Myeloid diff 2 active
COC(=O)[C@]12CCCCC=C1N(Cc1ccc3c(c1)OCO3)C(=O)[C@H](CC(=O)N1CCN(C(=O)c3ccco3)CC1)C2	none (no result: Rin1 Abl inh, GRK2 aptamer HTS, T cell modulator, Rce1 inhib)
N#CC(Cc1cccs1)c1nc2ccccc2[nH]1 (centres undefined)	none (no result: GRK2 aptamer HTS, T cell modulator, Rce1 inhib)
COc1cccc(NC(=O)CN(C)C(=O)c2ccc3c(c2)CC(c2ccccc2)OC3=O)c1 (centres undefined)	none (no result: Rce1 inhib)
Cc1coc(NC(=O)CSc2nc(-c3ccc(Cl)cc3)cc(C(F)(F)F)c2C#N)n1	Myeloid diff 2 active
COc1cc2ccccc2cc1C(=O)Nc1nccs1	SKN-1 block 57.6

High-throughput results (PubChem)
